Experimental data as given in ChEMBL document CHEMBL1933063, “Investigation of chalcones and benzochalcones as inhibitors of breast cancer resistance protein” (Bioorg Med Chem, 2012).

What was measured:
[1] = molecular target: Multidrug resistance-associated protein 1 (Homo sapiens, UniProt P33527); assay: Inhibition of MRP1 overexpressed in human 2008 MRP1 cells assessed as calcein AM accumulation at 10 uM by fluorimetry; format: cell-based; settings: human, 2008, 10 µM
How it was run: (§1)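 Calcein AM accumulation in A2780adr (P-gp) or 2008 MRP1 cells. Cells washed in Krebs-HEPES buffer, about 30,000 per well, preincubated 30 min with compound at 10 µM final. Calcein AM then added. Fluorescence (ex 485, em 520 nm) read every 60 s up to 90 min at 37 °C. Expressed as percent of vehicle control; n = 3.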

[2] = molecular target: T1, Broad substrate specificity ATP-binding cassette transporter ABCG2 (Homo sapiens, UniProt Q9UNQ0); assay: Inhibition of human BCRP expressed in MDCK2 cells assessed as Hoechst 33342 accumulation preincubated for 30 mins by fluorimetry; format: cell-based, MDCK-II
T1 sequence (Q9UNQ0 whole entry): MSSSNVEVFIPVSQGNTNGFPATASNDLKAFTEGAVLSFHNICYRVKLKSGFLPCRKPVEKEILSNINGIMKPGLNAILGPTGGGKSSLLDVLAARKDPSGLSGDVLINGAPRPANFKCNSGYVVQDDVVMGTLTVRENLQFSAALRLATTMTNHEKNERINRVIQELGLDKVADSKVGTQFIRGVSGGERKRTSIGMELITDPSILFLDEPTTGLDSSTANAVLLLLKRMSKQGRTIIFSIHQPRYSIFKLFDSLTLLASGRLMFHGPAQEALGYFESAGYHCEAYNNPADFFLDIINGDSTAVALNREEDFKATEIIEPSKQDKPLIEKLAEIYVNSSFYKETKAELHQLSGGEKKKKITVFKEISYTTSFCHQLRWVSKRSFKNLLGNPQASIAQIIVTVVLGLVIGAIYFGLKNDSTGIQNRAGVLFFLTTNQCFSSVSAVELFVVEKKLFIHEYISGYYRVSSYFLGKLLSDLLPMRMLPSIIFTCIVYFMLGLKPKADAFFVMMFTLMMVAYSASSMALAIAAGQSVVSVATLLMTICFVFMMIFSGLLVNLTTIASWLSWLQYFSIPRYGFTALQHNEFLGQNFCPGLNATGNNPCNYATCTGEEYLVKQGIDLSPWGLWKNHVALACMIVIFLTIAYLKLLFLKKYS
How it was run: (§2)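 Cells washed three times in Krebs-HEPES buffer, about 20,000 per well, preincubated with test compound at varied concentrations for 30 min at 37 °C, 5% CO2. Hoechst 33342 then added (final 1 µM). Fluorescence (ex 355, em 460 nm) read every 60 s up to 120 min at 37 °C. KHB background subtracted, 100–109 min mean plotted, four-parameter logistic fit; ≥3 independent experiments.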

[3] = molecular target: ATP-dependent translocase ABCB1 (Homo sapiens, UniProt P08183); assay: Inhibition of MDR1 in human A2780adr cells assessed as calcein AM accumulation at 10 uM by fluorimetry; format: cell-based; settings: a2780 adr; how it was run: as §1
[4] = molecular target: T1, Broad substrate specificity ATP-binding cassette transporter ABCG2; assay: Inhibition of BCRP in human MCF7/MX cells assessed as Hoechst 33342 accumulation preincubated for 30 mins by Fluorometry; format: cell-based; how it was run: as §2
MDCK-II = assay: Potentiation of SN-38 anticancer activity against MDCK2 cells expressing human BCRP after 72 hrs by MTT assay; format: functional, cell-based; settings: Canis lupus familiaris
How it was run: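 Cells seeded (1250/well MDCK, 10,000/well MCF-7) and left 6 h at 37 °C, 5% CO2. Mitoxantrone or SN-38 dose range added with or without three concentrations of modulator, then 72 h incubation. MTT added for 1 h, cells lysed in DMSO, absorbance read at 544 nm minus 710 nm. EC50 derived; parental cells as controls; three independent experiments.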

Sequence of Multidrug resistance-associated protein 1 (P33527 whole entry): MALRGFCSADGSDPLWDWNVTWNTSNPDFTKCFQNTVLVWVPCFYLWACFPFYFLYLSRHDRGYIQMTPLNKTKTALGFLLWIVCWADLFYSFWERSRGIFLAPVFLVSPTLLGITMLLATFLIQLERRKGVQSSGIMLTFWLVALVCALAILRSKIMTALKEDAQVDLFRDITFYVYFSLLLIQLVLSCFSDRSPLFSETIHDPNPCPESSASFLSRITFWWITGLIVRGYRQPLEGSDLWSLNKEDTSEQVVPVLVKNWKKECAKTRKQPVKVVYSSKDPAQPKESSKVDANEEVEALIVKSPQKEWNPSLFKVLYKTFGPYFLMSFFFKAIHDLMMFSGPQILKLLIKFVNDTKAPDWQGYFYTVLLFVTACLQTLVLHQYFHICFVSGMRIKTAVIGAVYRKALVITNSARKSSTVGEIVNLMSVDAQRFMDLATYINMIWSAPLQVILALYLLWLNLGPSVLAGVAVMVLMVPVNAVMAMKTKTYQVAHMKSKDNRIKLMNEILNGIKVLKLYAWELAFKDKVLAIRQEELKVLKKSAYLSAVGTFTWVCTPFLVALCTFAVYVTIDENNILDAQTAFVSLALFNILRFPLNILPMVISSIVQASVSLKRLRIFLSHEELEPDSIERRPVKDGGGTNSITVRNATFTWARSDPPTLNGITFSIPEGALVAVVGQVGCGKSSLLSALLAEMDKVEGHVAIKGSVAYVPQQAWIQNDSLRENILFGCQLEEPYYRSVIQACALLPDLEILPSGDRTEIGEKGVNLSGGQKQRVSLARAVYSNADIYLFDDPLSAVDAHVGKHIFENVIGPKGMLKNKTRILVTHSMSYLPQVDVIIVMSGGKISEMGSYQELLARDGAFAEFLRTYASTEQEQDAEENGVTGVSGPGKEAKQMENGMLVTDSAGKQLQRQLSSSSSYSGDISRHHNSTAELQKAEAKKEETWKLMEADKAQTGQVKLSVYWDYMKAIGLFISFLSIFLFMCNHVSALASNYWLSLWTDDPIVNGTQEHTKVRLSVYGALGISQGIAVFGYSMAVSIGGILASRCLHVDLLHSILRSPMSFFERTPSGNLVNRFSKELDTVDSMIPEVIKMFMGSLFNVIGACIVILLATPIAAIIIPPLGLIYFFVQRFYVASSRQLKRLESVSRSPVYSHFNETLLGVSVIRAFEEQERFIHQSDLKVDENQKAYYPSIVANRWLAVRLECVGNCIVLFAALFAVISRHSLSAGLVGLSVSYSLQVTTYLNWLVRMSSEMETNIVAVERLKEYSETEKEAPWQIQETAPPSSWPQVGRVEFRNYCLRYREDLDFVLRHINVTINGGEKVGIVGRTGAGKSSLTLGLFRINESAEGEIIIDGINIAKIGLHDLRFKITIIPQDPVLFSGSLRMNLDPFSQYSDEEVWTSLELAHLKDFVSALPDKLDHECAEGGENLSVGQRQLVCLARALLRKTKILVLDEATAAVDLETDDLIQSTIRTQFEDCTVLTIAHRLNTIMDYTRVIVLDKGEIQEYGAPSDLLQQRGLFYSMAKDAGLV
Sequence of ATP-dependent translocase ABCB1 (P08183 whole entry): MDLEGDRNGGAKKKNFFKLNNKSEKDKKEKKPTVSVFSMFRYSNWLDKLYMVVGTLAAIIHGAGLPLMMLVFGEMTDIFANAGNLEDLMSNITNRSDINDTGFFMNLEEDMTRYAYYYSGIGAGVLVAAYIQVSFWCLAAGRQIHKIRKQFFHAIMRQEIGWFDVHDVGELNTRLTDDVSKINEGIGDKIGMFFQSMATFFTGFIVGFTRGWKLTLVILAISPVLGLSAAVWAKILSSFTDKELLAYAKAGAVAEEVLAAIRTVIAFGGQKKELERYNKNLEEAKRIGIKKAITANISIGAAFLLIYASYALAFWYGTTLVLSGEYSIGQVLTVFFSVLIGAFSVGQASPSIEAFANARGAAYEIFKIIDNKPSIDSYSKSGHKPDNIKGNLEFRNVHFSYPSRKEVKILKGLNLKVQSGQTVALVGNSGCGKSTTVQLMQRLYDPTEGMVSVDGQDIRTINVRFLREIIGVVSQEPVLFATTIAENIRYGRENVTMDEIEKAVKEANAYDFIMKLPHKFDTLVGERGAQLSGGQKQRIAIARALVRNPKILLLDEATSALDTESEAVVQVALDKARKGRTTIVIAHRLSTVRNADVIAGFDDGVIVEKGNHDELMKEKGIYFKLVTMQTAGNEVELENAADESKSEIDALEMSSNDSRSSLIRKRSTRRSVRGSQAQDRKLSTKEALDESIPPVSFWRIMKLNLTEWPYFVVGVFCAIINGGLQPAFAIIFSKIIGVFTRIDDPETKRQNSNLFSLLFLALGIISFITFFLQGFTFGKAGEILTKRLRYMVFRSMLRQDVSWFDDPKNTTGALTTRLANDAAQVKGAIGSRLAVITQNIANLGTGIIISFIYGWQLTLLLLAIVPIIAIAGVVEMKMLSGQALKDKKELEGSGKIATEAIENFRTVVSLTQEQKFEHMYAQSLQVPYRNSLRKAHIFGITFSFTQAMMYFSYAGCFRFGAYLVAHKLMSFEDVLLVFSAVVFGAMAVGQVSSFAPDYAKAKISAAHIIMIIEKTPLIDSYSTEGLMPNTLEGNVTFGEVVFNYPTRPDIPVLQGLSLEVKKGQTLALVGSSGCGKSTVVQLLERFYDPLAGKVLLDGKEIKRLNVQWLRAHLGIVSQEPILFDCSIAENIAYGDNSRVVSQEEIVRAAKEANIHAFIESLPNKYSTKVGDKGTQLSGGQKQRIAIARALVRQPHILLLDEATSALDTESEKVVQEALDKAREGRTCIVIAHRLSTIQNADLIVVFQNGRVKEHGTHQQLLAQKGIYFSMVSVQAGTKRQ

| SMILES | inhibition (INH) [1] | IC50 ([2]; read-out: IC50) | inhibition (INH) [3] | IC50 ([4]; read-out: IC50) | IC50 ([2]; mdck-ii) | IC50 ([4]; mcf7/mx) | Activity (MDCK-II) |
| --- | --- | --- | --- | --- | --- | --- | --- |
| COc1ccc(/C=C/C(=O)c2ccc(OC)cc2OC)cc1 [METOCHALCONE] | Not Active | 1.91 µM | Active | 2.34 µM |  |  |  |
| COc1ccc(C(=O)/C=C/c2ccccc2Cl)c(O)c1 | Not Active | 3.32 µM | Active | 6.85 µM |  |  |  |
| COc1ccc(/C=C/C(=O)c2c(O)cc(OC)cc2OC)cc1 [FLAVOKAWAIN A] | Not Active | 3 µM | Active | 5.83 µM |  |  |  |
| COc1cccc(/C=C/C(=O)c2ccc(O)cc2O)c1 | Not Active | 1.94 µM | Active | 2.8 µM |  |  |  |
| COc1ccc(C(=O)/C=C/c2ccc(Cl)c(Cl)c2)c(O)c1 | Not Active |  | Active |  | Not Active | Not Active |  |
| COc1cc(OO)ccc1C(=O)/C=C/c1ccc(Cl)c(Cl)c1 | Not Active |  | Active |  | Not Active | Not Active |  |
| COc1ccc(/C=C/C(=O)c2ccccc2O)cc1OC | Not Active | 4.97 µM | Active | 5.07 µM |  |  |  |
| COc1ccc(/C=C/C(=O)c2ccc(OC)c(OC)c2)cc1 | Not Active | 1.16 µM | Active | 2.19 µM |  |  |  |
| COc1ccc(C(=O)/C=C/c2ccc(OC)c(OC)c2)c(OC)c1 | Not Active | 1.03 µM | Active | 2.2 µM |  |  |  |
| O=C(/C=C/c1ccccc1Cl)c1ccccc1 | Not Active |  | Active |  | Not Active | Not Active |  |
| COc1ccc(C(=O)/C=C/c2ccccc2Cl)c(OC)c1 | Not Active | 2.63 µM | Active | 3.13 µM |  |  |  |
| COc1ccc(/C=C/C(=O)c2ccc(OC)c(OC)c2)cc1OC | Not Active | 3.8 µM | Active | 3.28 µM |  |  |  |
| COc1ccc(C(=O)/C=C/c2ccccc2Cl)cc1OC | Not Active | 7.8 µM | Active | 11 µM |  |  |  |
| COc1cc(O)c(C(=O)/C=C/c2ccccc2Cl)c(OC)c1 | Not Active | 2.82 µM | Active | 5.27 µM |  |  |  |
| COc1cccc(/C=C/C(=O)c2ccc(OC)cc2O)c1 | Not Active | 1.47 µM | Active | 3.15 µM |  |  |  |
| COc1ccc(/C=C/C(=O)c2ccc(O)cc2O)cc1OC | Not Active | 0.85 µM | Active | 0.93 µM |  |  |  |
| COc1ccc(C(=O)/C=C/c2ccc(OC)c(OC)c2)c(O)c1 | Not Active | 1.06 µM | Active | 2.17 µM |  |  |  |
| O=C(/C=C/c1ccccc1Cl)c1ccc(O)cc1O | Not Active | 3.28 µM | Active | 3.21 µM |  |  |  |
| COc1ccc(/C=C/C(=O)c2ccc(OC)cc2O)cc1 | Not Active | 2.2 µM | Active | 4.2 µM |  |  |  |
| COc1ccc(/C=C/C(=O)c2ccccc2)cc1OC | Not Active |  | Active |  | Not Active | Not Active |  |

Continued, in another order:

| inhibition (INH) [1] | IC50 ([2]; read-out: IC50) | inhibition (INH) [3] | IC50 ([4]; read-out: IC50) | IC50 ([2]; mdck-ii) | IC50 ([4]; mcf7/mx) | SMILES | Activity (MDCK-II) |
| --- | --- | --- | --- | --- | --- | --- | --- |
| Not Active | 2.58 µM | Active | 2.77 µM |  |  | O=C(/C=C/c1ccccc1)c1c(O)ccc2ccccc12 |  |
| Not Active |  | Active |  | Not Active | Not Active | COc1ccc(/C=C/C(=O)c2ccccc2O)cc1 |  |
| Not Active | 7.26 µM | Active | 8.78 µM |  |  | O=C(/C=C/c1ccc(Cl)c(Cl)c1)c1c(O)ccc2ccccc12 |  |
| Not Active | 5.58 µM | Active | 5.21 µM |  |  | O=C(/C=C/c1ccccc1Cl)c1c(O)ccc2ccccc12 |  |
| Not Active | 1.95 µM | Active | 2.5 µM |  |  | COc1ccc(/C=C/C(=O)c2ccc3ccccc3c2O)cc1OC |  |
| Not Active |  | Active |  | Not Active | Not Active | O=C(/C=C/c1ccc(Cl)cc1)c1c(O)ccc2ccccc12 |  |
| Not Active | 0.72 µM | Active | 1.84 µM |  |  | COc1ccc(/C=C/C(=O)c2c(O)ccc3ccccc23)cc1OC | Dose-dependent effect |
| Not Active | 22.4 µM | Active | 26.1 µM |  |  | O=C(/C=C/c1ccc(Cl)c(Cl)c1)c1ccc2ccccc2c1O |  |
| Not Active | 9.23 µM | Active | 24.3 µM |  |  | O=C(/C=C/c1ccccc1)c1ccc2ccccc2c1O |  |
| Not Active | 1.13 µM | Active | 3.09 µM |  |  | COc1ccc(C(=O)/C=C/c2ccc(Cl)cc2)c(OC)c1 |  |
| Not Active |  | Active |  | Not Active | Not Active | O=C(/C=C/c1ccccc1)c1ccccc1O [2'-HYDROXYCHALCONE] |  |
| Not Active | 6.37 µM | Active | 6.07 µM |  |  | O=C(/C=C/c1ccc(Cl)cc1)c1ccc(O)cc1O |  |
| Not Active |  | Active |  | Not Active | Not Active | O=C(/C=C/c1ccccc1)c1ccc(O)cc1O [2',4'-DIHYDROXYCHALCONE] |  |
| Not Active | 5.68 µM | Active | 11.9 µM |  |  | COc1cccc(/C=C/C(=O)c2ccc3ccccc3c2O)c1 |  |
| Not Active | 9.83 µM | Active | 16.9 µM |  |  | COc1ccc(/C=C/C(=O)c2ccc3ccccc3c2O)cc1 |  |
| Not Active | 2.89 µM | Active | 3.81 µM |  |  | COc1ccc(/C=C/C(=O)c2c(O)ccc3ccccc23)cc1 |  |
| Not Active | 30.9 µM | Active | 31 µM |  |  | COc1ccc(C(=O)/C=C/c2ccccc2)c(O)c1 |  |
| Not Active |  | Active |  | Not Active | Not Active | O=C(/C=C/c1ccc(Cl)cc1)c1ccc2ccccc2c1O |  |
| Not Active | 10.7 µM | Active | 13.5 µM |  |  | COc1ccc(C(=O)/C=C/c2ccc(Cl)cc2)c(O)c1 |  |
| Not Active | 1.93 µM | Active | 1.93 µM |  |  | COc1cccc(/C=C/C(=O)c2c(O)ccc3ccccc23)c1 |  |
| Not Active | 12 µM | Active | 33.3 µM |  |  | COc1ccc(/C=C/C(=O)c2ccc(O)cc2O)cc1 |  |
| Not Active | 1.73 µM | Active | 2.72 µM |  |  | COc1ccc(C(=O)/C=C/c2ccc(Cl)cc2)cc1OC |  |
| Not Active |  | Active |  | Not Active | Not Active | O=C(/C=C/c1ccccc1Cl)c1ccc2ccccc2c1O |  |
